From ChEMBL document CHEMBL1149815, “New amido derivatives as potential BKCa potassium channel activators. XI” (Eur J Med Chem, 2008)

Legend:
Assay type in all cases: tissue-based
[1] = biological target: Calcium-activated potassium channel subunit alpha-1 (Rattus norvegicus) (UniProt Q62976); test: (§1) Induction of BK channel mediated vasorelaxation activity in Kcl-induced contraction in Wistar rat aorta
How it was run: (§2)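 Endothelium-denuded thoracic aortic rings from male normotensive Wistar rats (250-350 g), equilibrated 60 min. Denudation was confirmed by acetylcholine relaxation below 10% of KCl tone. Rings were precontracted with 20 mM KCl; at plateau, 3-fold increasing concentrations were added cumulatively. Efficacy was maximal relaxation as % of KCl tone. pIC50 was -log molar concentration halving tone, not derived if efficacy was below 50%. 5-10 experiments.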

[2] = biological target: Calcium-activated potassium channel subunit alpha-1 (Rattus norvegicus, UniProt Q62976); test: as §1; how it was run: as §2
[3] = biological target: Calcium-activated potassium channel subunit alpha-1 (Rattus norvegicus) (UniProt Q62976); test: Induction of BK channel mediated vasorelaxation activity in Kcl-induced contraction in Wistar rat aorta in presence of IbTX; how it was run: as §2

Chain of Calcium-activated potassium channel subunit alpha-1 (Rattus norvegicus) (Q62976 whole entry): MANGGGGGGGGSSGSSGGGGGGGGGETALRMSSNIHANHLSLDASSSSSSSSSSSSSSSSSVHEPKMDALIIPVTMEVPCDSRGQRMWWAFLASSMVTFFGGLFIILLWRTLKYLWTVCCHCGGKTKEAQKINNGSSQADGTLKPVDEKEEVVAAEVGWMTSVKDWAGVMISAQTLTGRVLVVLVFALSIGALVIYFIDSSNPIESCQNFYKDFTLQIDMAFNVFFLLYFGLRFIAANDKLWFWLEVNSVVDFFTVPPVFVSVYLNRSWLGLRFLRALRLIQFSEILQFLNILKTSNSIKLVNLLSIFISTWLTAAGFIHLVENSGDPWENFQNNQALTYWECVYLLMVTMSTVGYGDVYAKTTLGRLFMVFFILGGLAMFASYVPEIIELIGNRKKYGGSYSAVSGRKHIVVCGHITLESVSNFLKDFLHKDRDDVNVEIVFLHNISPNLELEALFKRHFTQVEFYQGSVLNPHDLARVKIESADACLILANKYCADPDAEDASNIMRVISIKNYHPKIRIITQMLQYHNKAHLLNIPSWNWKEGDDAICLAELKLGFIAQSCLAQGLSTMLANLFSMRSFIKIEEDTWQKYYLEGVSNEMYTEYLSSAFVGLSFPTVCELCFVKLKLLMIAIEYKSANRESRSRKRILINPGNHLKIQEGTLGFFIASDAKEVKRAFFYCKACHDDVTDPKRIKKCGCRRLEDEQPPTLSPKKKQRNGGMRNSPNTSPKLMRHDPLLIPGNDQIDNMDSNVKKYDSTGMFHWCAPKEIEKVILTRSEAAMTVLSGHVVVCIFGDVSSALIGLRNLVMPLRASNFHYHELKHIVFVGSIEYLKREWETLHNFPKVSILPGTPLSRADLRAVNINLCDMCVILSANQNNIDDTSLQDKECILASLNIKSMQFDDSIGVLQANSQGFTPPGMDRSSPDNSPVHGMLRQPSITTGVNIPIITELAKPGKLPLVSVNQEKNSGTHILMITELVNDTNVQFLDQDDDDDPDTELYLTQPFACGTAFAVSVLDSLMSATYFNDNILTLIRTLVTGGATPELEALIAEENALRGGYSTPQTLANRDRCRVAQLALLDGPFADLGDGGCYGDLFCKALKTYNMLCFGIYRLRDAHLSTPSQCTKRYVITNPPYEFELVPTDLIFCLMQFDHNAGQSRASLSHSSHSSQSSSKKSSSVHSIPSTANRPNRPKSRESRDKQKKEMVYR
Chain of Calcium-activated potassium channel subunit alpha-1 (Q62976 whole entry): as above

Row | SMILES | Emax [1] | IC50 [2] | Emax [3]
1 | COc1ccccc1CC(=O)Nc1cc([N+](=O)[O-])ccc1OC | 21% |  | 
2 | O=C(NCc1ccccc1[N+](=O)[O-])c1ccccc1O | 47% |  | 
3 | COc1ccccc1CNC(=O)c1ccccc1OC | 16% |  | 
4 | O=c1[nH]c2cc(C(F)(F)F)ccc2n1-c1cc(C(F)(F)F)ccc1O |  | 4.37 µM | 
5 | COc1ccccc1CC(=O)Nc1ccc([N+](=O)[O-])cc1 | 29% |  | 
6 | O=C(Cc1ccccc1O)Nc1ccc([N+](=O)[O-])cc1 | 79% | 22.9 µM | 
7 | COc1ccccc1CNC(=O)Cc1ccccc1OC | 22% |  | 
8 | COc1ccc([N+](=O)[O-])cc1NC(=O)Cc1ccccc1O | 82% | 18.2 µM | 
9 | COc1ccccc1C(=O)NCc1ccccc1 | 23% |  | 
10 | Cc1cc([N+](=O)[O-])ccc1NC(=O)Cc1ccccc1O | 84% | 20 µM | 32%
11 | COc1ccccc1C(=O)NCc1ccccc1[N+](=O)[O-] | 29% |  | 

Now from value to compound:

Row | Emax [1] | IC50 [2] | Emax [3] | SMILES
12 | 40% |  |  | COc1ccccc1CNC(=O)Cc1ccccc1O
13 | 37% |  |  | COc1ccccc1CC(=O)Nc1cc(Cl)ccc1O
14 | 33% |  |  | O=C(Cc1ccccc1O)NCc1ccccc1
15 | 50% |  |  | O=C(Cc1ccccc1C(F)(F)F)Nc1cc(Cl)ccc1O
16 | 47% |  |  | O=C(NCc1ccccc1)c1ccccc1O
17 | 55% | 27.5 µM |  | O=C(Cc1ccccc1C(F)(F)F)Nc1ccccc1F
18 | 43% |  |  | O=C(Cc1ccccc1O)Nc1ccccc1F
19 | 61% | 24.5 µM |  | COc1ccccc1CC(=O)Nc1cc(C)ccc1O
20 | 28% |  |  | COc1ccccc1CC(=O)Nc1ccccc1F
21 | 40% |  |  | O=C(Cc1ccccc1O)Nc1ccccc1
22 | 40% |  |  | O=C(Cc1ccccc1O)NCc1ccccc1[N+](=O)[O-]
23 | 25% |  |  | COc1ccccc1CC(=O)NCc1ccccc1
